KCNQ1 block = inhibitors of human KCNQ1 channel, primary screen, cell-based, thallium flux, high-throughput | Potassium voltage-gated channel subfamily KQT member 1 (Homo sapiens), P51787 | CHO-K1 KCNQ1, FluxOR thallium flux fluorescence; active compounds read high | B-score at 10 µM | 310,000 compounds, 1.3% hits | AID 2642, 2010;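 active = compounds whose thallium flux B-score, printed positive for inhibition, exceeds three library SD while starting fluorescence stays within three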;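 note: channel opened by potassium depolarization with thallium stimulus after 20 min compound exposure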
KCNK9 block = KCNK9 potassium channel inhibitors, primary screen, HEK293 cells, thallium flux; Potassium channel subfamily K member 9 (Homo sapiens), Q9NPC2; 310,000 compounds, 1.2% hits; FluxOR thallium flux fluorescence; active compounds read low; AID 488922, 2010; B-score at 10 µM;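 active = ratio B-score over 3 SD below the library mean, with starting fluorescence within 5 SD of its mean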;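 note: negative B-score means less thallium flux so channel inhibition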
Target sequence (Q9NPC2 whole entry, looked up): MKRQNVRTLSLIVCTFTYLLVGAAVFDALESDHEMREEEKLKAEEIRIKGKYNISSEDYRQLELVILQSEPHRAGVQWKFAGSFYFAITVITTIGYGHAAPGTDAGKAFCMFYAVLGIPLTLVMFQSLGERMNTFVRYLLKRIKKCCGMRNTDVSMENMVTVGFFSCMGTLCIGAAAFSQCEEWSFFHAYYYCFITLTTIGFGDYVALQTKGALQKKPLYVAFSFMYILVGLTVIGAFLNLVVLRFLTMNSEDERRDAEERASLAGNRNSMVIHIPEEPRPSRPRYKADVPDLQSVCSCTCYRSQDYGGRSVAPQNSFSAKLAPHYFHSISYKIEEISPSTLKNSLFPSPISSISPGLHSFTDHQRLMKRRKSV
hERG protect = hERG rescue from dofetilide block, primary screen, cell-based, CHO-hERG, FluxOR thallium flux, dofetilide IC70. Voltage-gated inwardly rectifying potassium channel KCNH2 (Homo sapiens), Q12809. dofetilide IC70 present. activation (rescue from dofetilide block), less the hit threshold, % at 10 µM. 310,000 compounds, 0.51% hits;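 active = activation above the mean of controls blocked by dofetilide plus 5 SD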;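 note: thallium influx through hERG after potassium depolarization seen as dye fluorescence rise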
Kir21 inh = inhibitors of mouse Kir2.1 inward-rectifier potassium channel. Inward rectifier potassium channel 2 (Mus musculus), P35561. HEK293-Kir2.1, FluxOR thallium flux fluorescence; active compounds read low. B-score at 10 µM. 310,000 compounds, 0.85% hits. AID 1672, 2009;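 active = fluorescence ratio B-score at or below minus 3 SD of library scores, with starting-brightness B-score within 2 SD, cut at about -4.2 in these data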;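 note: channel flux triggered by added potassium and thallium sulfate stimulus; B-score of peak minus minimum fluorescence over baseline after thallium stimulus; more negative B-score means stronger Kir2.1 block with less thallium influx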
KCNQ1 pot = potentiators or activators of KCNQ1 channel, primary screen, cell-based, thallium flux, high-throughput | 310,000 compounds, 0.35% hits | AID 2648, 2010 | Potassium voltage-gated channel subfamily KQT member 1 (Homo sapiens), P51787 | B-score at 10 µM | CHO-K1 KCNQ1, thallium flux FluxOR fluorescence; active compounds read high;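 active = fluorescence ratio B-score, a plate-corrected score, at least three library SD, with initial intensity B-score within 5 SD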
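System: Stable KCNQ1 CHO-K1 line | Incubation: 90 min dye loading and 20 min compound exposure, both at room temperature | Measure: Ratio B score | Medium: Assay buffer for compound exposure, DMSO matched across wells | Compound dosing: Single-concentration screen | Probe or stimulus: K+/Tl+ depolarizing stimulus | Measured by: Kinetic FluxOR fluorescence, 10 s baseline plus 110 s post-stimulus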
KCNK3 inh = human KCNK3 channel inhibitors, primary screen, CHO cells, FluxOR thallium flux, B-score; FluxOR fluorescence; active compounds read low; Potassium channel subfamily K member 3 (Homo sapiens), O14649; B-score at 10 µM; AID 602410, 2012; 340,000 compounds, 0.84% hits;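 active = B-score under library mean minus 4 SD, starting fluorescence ratio at most library mean plus 5 SD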;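 note: more negative B-score means stronger inhibition of thallium flux through KCNK3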
KCNK9 inh conf = KCNK9 potassium channel inhibitors, confirmation, HEK293 cells, thallium flux, duplicate; FluxOR thallium flux fluorescence; inhibition, % at 10 µM; shares compounds with KCNK9 block; 4,900 compounds, 43% hits;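 active = thallium signal inhibited by more than 5 SD of the compound-free buffer control wells, on both duplicate plates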
Kir21 sel = mouse Kir2.1 channel inhibition, confirmation, selectivity assay for KCNK9 modulator project, cell-based, HEK293, thallium flux | AID 492993, 2010 | 4,900 compounds, 4% hits | inhibition, % at 10 µM | shares compounds with KCNK9 block | Kir2.1 cells, FluxOR thallium flux fluorescence;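 active = thallium signal drop more than 5 SD beyond the mean of the no-compound control wells, seen in both duplicate plates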;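 note: signal is fluorescence rise after thallium addition divided by baseline fluorescence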
KCNK9 uninduced = thallium flux in non-induced HEK293 cells, confirmation, counter-screen for KCNK9 inhibitor project, cell-based, second counter screen, non-induced KCNK9-HEK293; FluxOR thallium flux; shares compounds with KCNK9 block; AID 492997, 2010; 4,900 compounds, 40% hits; inhibition, % at 10 µM;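 active = thallium signal drop beyond 5 SD of the untreated control mean, on both duplicate plates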
Numbers stand for hits; - = inactive; . = no result given. Hits are enriched below; roughly 3.7% of the tested compounds scored in any of these assays.

SMILES | KCNQ1 block | KCNK9 block | hERG protect | Kir21 inh | KCNQ1 pot | KCNK3 inh | KCNK9 inh conf | Kir21 sel | KCNK9 uninduced
COc1ccc(/C=N/Nc2cc(N3CCCC3)nc(N3CCCC3)n2)cc1 | 8 | - | - | - | - | - | - | - | -
S=C(NCc1ccncc1)Nc1cc(Cl)cc(Cl)c1 | - | - | - | - | - | - | . | . | .
Cc1nnc(C)n1/N=C/c1cc(Br)ccc1O | - | - | - | - | - | - | . | . | .
CC/C(=N\NC(=S)Nc1cccc(C)c1)c1ccccc1 | - | - | 6.9 | - | 12 | - | - | - | -
COc1ccccc1N=C1NC(=O)/C(=C/c2ccc(N(C)C)cc2)S1 | - | - | - | - | - | - | . | . | .
COc1ccc(OC)c(-c2csc(NC(=O)C3c4ccccc4Oc4ccccc43)n2)c1 | - | -9.1 | - | - | - | - | 36% | - | 32%
CN(C)S(=O)(=O)c1ccc(N2CCCC2)c(C(=O)NC2CCCCC2)c1 | - | - | - | - | - | - | - | - | -
CCCCSc1cnn(-c2ccccc2)c(=O)c1SCCCC | 6 | -9.9 | - | - | - | - | 52% | - | 48%
C[C@H](CO)N1C[C@H](C)[C@@H](CN(C)S(=O)(=O)c2cccs2)Oc2c(NC(=O)NC3CCCCC3)cccc2C1=O | . | . | . | . | . | - | . | . | .
COc1ccc(OC)c(CN2CCCC(C(=O)c3ccccc3SC)C2)c1 (centres undefined) | - | - | - | - | - | - | - | - | -
Cc1cccc(N2CCN(C(=O)Cc3ccc(Br)cc3)CC2)c1C | - | - | - | - | - | - | - | - | 26%
CCOc1ccccc1OCCN1CCC(Cc2ccccc2)CC1 | - | - | - | - | - | - | - | - | -
O=C(Oc1ccc([N+](=O)[O-])cc1)C1CC(=O)N(c2ccc3c(c2)OCCO3)C1 (centres undefined) | . | . | . | . | . | - | . | . | .
Cc1ccc(S(=O)(=O)NN)c(C)c1N1CCCC1=O | - | - | - | - | - | - | . | . | .
COc1cc(OC)c(C(=O)/C=C/c2ccc(OCc3ccccc3)c(OC)c2)c(OC)c1 | - | - | - | - | - | - | . | . | .
CCOC(=O)Cc1csc(NC(=S)NC(=O)c2ccccc2)n1 | - | - | - | - | - | - | . | . | .
CC1CCc2c(sc(NC(=O)c3ccc(Cn4cc([N+](=O)[O-])cn4)o3)c2C#N)C1 (centres undefined) | - | -16 | - | - | - | - | 46% | - | 30%
CNC(=O)CSc1nnc(NC(=O)C2CC(=O)N(c3ccccc3OC)C2)s1 (centres undefined) | - | - | - | - | - | - | . | . | .
CC(C)(C)NC(=O)C1(N2C(=O)c3ccccc3C2=O)CCCC1 | . | . | . | . | . | - | . | . | .
COC(=O)c1c(NC(NC(=O)CC(C)C)C(Cl)(Cl)Cl)sc2c1CCC2 (centres undefined) | - | -9.7 | - | - | - | - | - | - | 49%
COc1ccc(C2c3[nH]c4ccccc4c3CCN2Cc2ccoc2)c(F)c1 (centres undefined) | - | - | - | - | - | - | - | - | -
O=C(NNC(=O)c1cc([N+](=O)[O-])ccc1Cl)c1cccnc1 | - | - | - | - | - | - | . | . | .
CCOCCCNC(C(=O)Nc1ccc(OC)c(Cl)c1)c1ccccc1 (centres undefined) | - | - | - | - | - | - | . | . | .
C=C(C)COc1ccc(-c2ncncc2-c2ccc(Br)cc2)c(O)c1 | - | - | - | - | - | - | - | - | -
Cc1cccc(NC(=S)N/N=C(\c2ccccc2)C(C)C)c1 | - | - | - | - | - | - | - | - | -
SMILES | KCNQ1 block | KCNK9 block | hERG protect | Kir21 inh | KCNQ1 pot | KCNK3 inh | KCNK9 inh conf | Kir21 sel | KCNK9 uninduced
CC(C)C[C@H](NC(=O)c1nc[nH]c1C(=O)NCC(=O)OCc1ccccc1)C(=O)OCc1ccccc1 | - | - | - | - | - | - | - | - | -
c1ccc(C(c2ccccc2)N2CCN(Cc3nnnn3C3CCCC3)CC2)cc1 | - | -9 | - | - | - | - | 41% | - | -
Cc1cccc(N2CCN(Cc3nc(-c4cccc(Cl)c4)oc3C)CC2)n1 | - | - | - | - | - | - | - | - | -
Cc1occc1C(=O)N/N=C/c1cccc2ccccc12 | - | - | - | - | - | - | . | . | .
COc1ccc(C2(c3ccc(OC)cc3)NC(=O)N(CC(=O)N(C)C3CCC(C)CC3)C2=O)cc1 (centres undefined) | . | . | . | . | . | - | . | . | .
CC(C)c1ccc(/C=C/C(=O)NC(=S)NN2CCOCC2)cc1 | - | - | - | - | - | - | . | . | .
Cc1cc(=O)[nH]c(SCC(=O)N2CCC(Cc3ccccc3)CC2)n1 | - | - | - | - | - | - | . | . | .
O=C(COC(=O)CCC(=O)c1ccc(F)cc1)Nc1cccc(S(=O)(=O)N2CCCC2)c1 | - | - | - | - | - | - | - | - | -
Cn1ccnc1SCC(=O)n1c2c(c3ccccc31)CCCC2 | - | - | - | - | - | - | - | - | -
Cc1cccc(-c2noc(CN(C(=O)C34CC5CC(CC(C5)C3)C4)C(C)C)n2)c1 | - | - | - | - | - | - | - | - | -
CCc1ccc(NC(=O)COc2ccc(F)cc2C(=O)c2cnn(-c3ccccc3)c2)cc1 | - | - | - | - | - | - | - | - | -
Cc1oc2cc3oc(=O)c(CCC(=O)NCCCN4CCOCC4)c(C)c3cc2c1C | - | - | - | - | - | - | . | . | .
CC(C)(C)n1nnnc1C(c1cccnc1)N(Cc1ccccc1)Cc1cccs1 (centres undefined) | - | -13 | - | - | - | - | 46% | - | 52%

Screening data (PubChem BioAssay)
